Key:
[1] = target: T1, Type-1 angiotensin II receptor (Homo sapiens, UniProt P30556); assay: Displacement of Europium-labeled angiotensin-2 from human AT1 receptor expressed in CHOK1 cell membranes after 120 mins by DELFIA
T1 sequence (P30556 whole entry): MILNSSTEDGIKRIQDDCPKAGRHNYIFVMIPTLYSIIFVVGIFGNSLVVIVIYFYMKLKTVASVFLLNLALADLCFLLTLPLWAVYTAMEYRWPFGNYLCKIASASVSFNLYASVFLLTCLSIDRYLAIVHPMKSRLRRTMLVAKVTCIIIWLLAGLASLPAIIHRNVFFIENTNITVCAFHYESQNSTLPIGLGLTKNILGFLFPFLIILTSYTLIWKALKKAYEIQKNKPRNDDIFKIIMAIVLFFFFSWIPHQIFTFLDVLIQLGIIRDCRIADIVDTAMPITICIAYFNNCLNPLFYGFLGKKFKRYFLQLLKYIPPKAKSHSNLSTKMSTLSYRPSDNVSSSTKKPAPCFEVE

Rattus norvegicus [2] = assay: In vivo antagonist activity at AT1 receptor in Sprague-Dawley rat assessed as inhibition of angiotensin-2-induced pressor response at 3 mg/kg, iv treated for 5 mins at 15 mins post 2 doses of angiotensin-2 treatment at 15 minutes apart followed by ANP treatment and subsequent angiotensin-2 re-challenge after 60 mins relative to control; assay type: functional
In short: (§1)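 Rat pharmacodynamic assay with intravenous dosing to exclude oral absorption. AT1 antagonism is read in the same animal as inhibition of the angiotensin-II-evoked pressor response. NEP inhibition is read as potentiation of ANP-induced elevation of urinary cGMP output, relative to vehicle.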

Neprilysin = Neprilysin (Homo sapiens, UniProt P08473); assay: Inhibition of NEP (unknown origin) preincubated for 10 mins followed by fluorogenic substrate addition and measured after 20 mins by fluorescence assay
Neprilysin, sequence (P08473 whole entry): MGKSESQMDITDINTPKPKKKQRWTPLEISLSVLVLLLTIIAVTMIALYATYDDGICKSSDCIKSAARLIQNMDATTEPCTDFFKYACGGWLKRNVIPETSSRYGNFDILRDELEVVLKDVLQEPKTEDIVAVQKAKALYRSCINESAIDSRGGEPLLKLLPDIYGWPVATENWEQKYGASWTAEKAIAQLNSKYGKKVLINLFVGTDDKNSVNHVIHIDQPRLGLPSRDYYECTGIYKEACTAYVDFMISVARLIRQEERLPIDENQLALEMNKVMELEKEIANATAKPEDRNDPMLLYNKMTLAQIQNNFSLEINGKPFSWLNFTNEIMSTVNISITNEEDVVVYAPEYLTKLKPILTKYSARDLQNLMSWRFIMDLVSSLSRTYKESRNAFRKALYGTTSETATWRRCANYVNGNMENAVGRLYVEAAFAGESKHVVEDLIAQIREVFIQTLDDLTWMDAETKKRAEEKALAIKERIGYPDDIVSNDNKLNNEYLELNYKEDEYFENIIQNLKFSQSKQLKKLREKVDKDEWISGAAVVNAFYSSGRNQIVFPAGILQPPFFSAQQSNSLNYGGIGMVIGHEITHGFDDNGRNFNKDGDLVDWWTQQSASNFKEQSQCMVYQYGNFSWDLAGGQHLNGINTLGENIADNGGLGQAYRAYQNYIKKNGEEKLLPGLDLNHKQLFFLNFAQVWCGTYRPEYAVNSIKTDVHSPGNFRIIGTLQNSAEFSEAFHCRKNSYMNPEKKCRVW

Rattus norvegicus [3] = assay: Antihypertensive activity in spontaneously hypertensive rat assessed as reduction in mean arterial pressure administered via oral gavage in […] measured up to 24 hrs by telemetry method; assay type: functional
In short: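 Conscious spontaneously hypertensive rats, dosed orally. Blood pressure is monitored by telemetry for 24 h after each dose. Sequential escalating doses of 3, 10, 30 and 100 mg/kg are given at 24 h intervals. Efficacy is the peak percent fall in MAP from baseline. Duration is the vehicle-adjusted % change in AUC over 24 h. Statistics: two-way ANOVA with Bonferroni post hoc.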

[4] = target: aminopeptidase P (Xaa-Pro aminopeptidase, Homo sapiens); assay: Inhibition of APP (unknown origin)
Homo sapiens [5] = species: Homo sapiens; assay: Selectivity ratio of Ki for human AT2 receptor to Ki for human AT1 receptor
[6] = target: T2, Type-1 angiotensin II receptor (Homo sapiens) (UniProt P30556); assay: Antagonist activity at AT1 receptor (unknown origin) by inositol phosphate accumulation assay relative to control; assay type: functional
T2 sequence (whole entry): T1 sequence (P30556 whole entry)

Homo sapiens [7] = species: Homo sapiens; assay: Selectivity ratio of IC50 for recombinant human ECE1 to IC50 for recombinant human NEP
[8] = target: T3, Endothelin-converting enzyme 1 (Homo sapiens, UniProt P42892); assay: Inhibition of recombinant human ECE1
T3 sequence (P42892 whole entry): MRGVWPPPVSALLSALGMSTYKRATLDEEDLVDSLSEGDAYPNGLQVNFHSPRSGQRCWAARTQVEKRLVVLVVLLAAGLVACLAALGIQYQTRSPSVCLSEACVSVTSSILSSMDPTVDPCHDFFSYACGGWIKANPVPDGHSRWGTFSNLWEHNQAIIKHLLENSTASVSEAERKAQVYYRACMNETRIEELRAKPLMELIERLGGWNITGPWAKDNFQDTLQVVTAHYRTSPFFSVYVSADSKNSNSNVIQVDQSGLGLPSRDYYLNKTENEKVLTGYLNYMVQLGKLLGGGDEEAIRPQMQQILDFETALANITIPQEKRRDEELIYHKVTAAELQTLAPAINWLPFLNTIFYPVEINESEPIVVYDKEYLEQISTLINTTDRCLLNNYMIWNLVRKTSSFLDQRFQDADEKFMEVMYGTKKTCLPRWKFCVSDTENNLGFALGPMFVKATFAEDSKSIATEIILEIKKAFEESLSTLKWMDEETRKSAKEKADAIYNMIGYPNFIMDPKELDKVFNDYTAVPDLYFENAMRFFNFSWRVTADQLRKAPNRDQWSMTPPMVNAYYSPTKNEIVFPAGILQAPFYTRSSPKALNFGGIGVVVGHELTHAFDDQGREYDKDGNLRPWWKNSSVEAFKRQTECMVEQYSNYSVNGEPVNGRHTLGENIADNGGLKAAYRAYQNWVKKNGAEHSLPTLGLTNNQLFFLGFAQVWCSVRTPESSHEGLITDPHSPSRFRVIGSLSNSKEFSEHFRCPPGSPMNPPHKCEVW

Rattus norvegicus [9] = assay: Antihypertensive activity in DOCA salt-induced CD-1 rat model of hypertension assessed as reduction in blood pressure administered via oral gavage in ascending cumulative doses […] measured up to 24 hrs by telemetry method; assay type: functional
In short: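 Conscious DOCA-salt hypertensive rats, a low-renin model, dosed orally. Reduction in blood pressure is followed over time. ED10 is the dose giving an average 10% reduction in the 24 h average MAP.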

Rattus norvegicus [10] = assay: In vivo inhibition of NEP in Sprague-Dawley rat assessed as potentiation of ANP-induced elevation of urinary cGMP level at 3 mg/kg, iv treated for 5 mins at 15 mins post 2 doses of angiotensin-2 treatment at 15 minutes apart followed by ANP treatment measured up to 60 mins by EIA relative to control; assay type: functional; in short: as §1
[11] = target: Angiotensin-converting enzyme (Homo sapiens, UniProt P12821); assay: Inhibition of recombinant human ACE using Mca-BK2 as substrate preincubated for 10 mins followed by fluorogenic substrate addition and measured after 20 mins by fluorescence assay
Angiotensin-converting enzyme, sequence (P12821 whole entry): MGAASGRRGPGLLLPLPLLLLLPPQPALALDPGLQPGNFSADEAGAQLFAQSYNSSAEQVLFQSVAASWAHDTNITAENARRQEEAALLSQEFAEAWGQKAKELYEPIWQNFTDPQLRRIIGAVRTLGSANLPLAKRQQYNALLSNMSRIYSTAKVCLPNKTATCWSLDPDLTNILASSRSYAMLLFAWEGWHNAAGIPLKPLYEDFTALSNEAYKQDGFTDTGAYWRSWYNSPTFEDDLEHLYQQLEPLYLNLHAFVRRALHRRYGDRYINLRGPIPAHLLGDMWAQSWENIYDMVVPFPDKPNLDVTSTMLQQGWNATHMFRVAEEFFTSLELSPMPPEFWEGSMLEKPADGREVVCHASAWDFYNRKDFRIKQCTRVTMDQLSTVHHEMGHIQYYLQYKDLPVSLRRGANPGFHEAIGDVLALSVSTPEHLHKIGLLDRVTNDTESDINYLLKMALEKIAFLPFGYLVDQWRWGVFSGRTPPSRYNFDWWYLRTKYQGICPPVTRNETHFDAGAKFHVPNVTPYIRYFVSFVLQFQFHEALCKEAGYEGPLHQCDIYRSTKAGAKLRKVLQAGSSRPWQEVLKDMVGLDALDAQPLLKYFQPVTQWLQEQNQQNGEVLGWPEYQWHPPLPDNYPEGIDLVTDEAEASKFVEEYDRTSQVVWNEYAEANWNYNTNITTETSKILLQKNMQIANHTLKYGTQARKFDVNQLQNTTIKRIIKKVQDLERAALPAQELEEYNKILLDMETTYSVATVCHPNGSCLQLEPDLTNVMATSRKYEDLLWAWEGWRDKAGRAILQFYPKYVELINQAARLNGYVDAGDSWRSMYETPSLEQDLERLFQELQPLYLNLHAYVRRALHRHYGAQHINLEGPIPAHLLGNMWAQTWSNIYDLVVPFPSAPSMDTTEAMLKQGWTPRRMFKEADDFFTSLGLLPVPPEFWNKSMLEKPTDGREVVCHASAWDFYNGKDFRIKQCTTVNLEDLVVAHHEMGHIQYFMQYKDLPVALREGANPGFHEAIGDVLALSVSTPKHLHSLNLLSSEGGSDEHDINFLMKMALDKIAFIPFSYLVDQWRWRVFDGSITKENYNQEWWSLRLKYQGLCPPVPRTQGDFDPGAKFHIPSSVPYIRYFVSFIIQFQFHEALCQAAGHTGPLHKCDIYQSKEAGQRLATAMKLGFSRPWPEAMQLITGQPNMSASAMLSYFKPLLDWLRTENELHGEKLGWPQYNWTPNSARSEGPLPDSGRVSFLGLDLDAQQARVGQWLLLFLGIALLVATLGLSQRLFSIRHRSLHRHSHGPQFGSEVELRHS

[12] = target: T4, Type-2 angiotensin II receptor (Homo sapiens, UniProt P50052); assay: Displacement of Europium-labeled angiotensin-2 from human AT2 receptor expressed in CHOK1 cell membranes after 120 mins by DELFIA
T4 sequence (P50052 whole entry): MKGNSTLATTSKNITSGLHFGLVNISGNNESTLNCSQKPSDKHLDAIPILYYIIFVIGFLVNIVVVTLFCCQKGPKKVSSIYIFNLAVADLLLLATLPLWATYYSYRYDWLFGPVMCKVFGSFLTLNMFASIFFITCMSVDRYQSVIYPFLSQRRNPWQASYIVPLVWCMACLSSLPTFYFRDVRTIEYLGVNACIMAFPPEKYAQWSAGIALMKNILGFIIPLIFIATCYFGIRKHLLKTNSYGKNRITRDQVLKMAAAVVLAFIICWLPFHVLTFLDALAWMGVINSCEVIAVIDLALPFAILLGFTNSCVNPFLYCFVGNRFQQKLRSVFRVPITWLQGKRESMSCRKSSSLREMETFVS

| Ki [1] [µM] | Structure (SMILES) | inhibition in vivo at 3 mg/kg (Rattus norvegicus [2]) [%] | other results |
| --- | --- | --- | --- |
| 0.0501 | CCCCc1nc(C)c(CNC(=O)[C@@H](CS)CC(C)C)n1Cc1ccc(-c2ccccc2C(=O)O)cc1 | – | – |
| 0.0316 | CCCCc1nc(Cl)c(CNC(=O)C(CS)CC2CC2)n1Cc1ccc(-c2ccccc2C(=O)O)cc1 (racemic) | – | – |
| 0.126 | CCCCc1nc(Cl)c(CNC(=O)C(CS)CCC(C)C)n1Cc1ccc(-c2ccccc2C(=O)O)cc1 (racemic) | – | – |
| 0.0316 | CCCCc1nc(CC(C)C)c(CNC(=O)[C@@H](S)CC(C)C)n1Cc1ccc(-c2ccccc2C(=O)O)cc1 | 32 | – |
| 0.00251 | CCCOc1nc(CC)c(CNC(=O)[C@@H](CS)CC(C)C)n1Cc1ccc(-c2ccccc2C(=O)O)cc1 | 65 | – |
| 0.00126 | CCOc1nc(CC)c(CNC(=O)[C@@H](CS)CC(C)C)n1Cc1ccc(-c2ccccc2C(=O)O)cc1 | 67 | – |
| 0.00631 | CCCCc1nc(C2CC2)c(CNC(=O)[C@@H](CS)CC(C)C)n1Cc1ccc(-c2ccccc2C(=O)O)cc1 | 55 | – |
| 0.631 | CCCCc1nc(Cl)c(CNC(=O)C(CS)C(C)CC)n1Cc1ccc(-c2ccccc2C(=O)O)cc1 (racemic) | – | – |
| 0.000794 | CCOc1nc(CC)c(CNC(=O)[C@@H](CS)CC(C)C)n1Cc1ccc(-c2ccccc2C(=O)O)cc1F | 85 | – |
| 0.01 | CCCCc1nc(Cl)c(CNC(=O)CNC(=O)C(CS)Cc2ccccc2)n1Cc1ccc(-c2ccccc2-c2nnn[nH]2)cc1 (racemic) | – | – |
| 0.02 | CCCOc1nc(CC)c(CNC(=O)[C@@H](S)CC(C)C)n1Cc1ccc(-c2ccccc2C(=O)O)cc1 | 23 | – |
| 0.00631 | CCOc1nc(CC)c(CNC(=O)[C@@H](S)CC(C)C)n1Cc1ccc(-c2ccccc2C(=O)O)cc1 | 57 | – |
| 0.1 | CCCCc1nc(Cl)c(CNC(=O)[C@H](CS)CC(C)C)n1Cc1ccc(-c2ccccc2C(=O)O)cc1 | – | – |
| 0.398 | CCCCc1nc(Cl)c(CNC(=O)C(CS)Cc2ccc(-c3ccccc3)cc2)n1Cc1ccc(-c2ccccc2C(=O)O)cc1 (racemic) | – | – |
| 0.0501 | CCCCc1nc(Cl)c(CNC(=O)C(CS)CC(CC)CC)n1Cc1ccc(-c2ccccc2C(=O)O)cc1 (racemic) | – | – |
| 0.0158 | CCCCc1nc(Cl)c(CNC(=O)[C@@H](CS)CC(C)C)n1Cc1ccc(-c2ccccc2C(=O)O)cc1 | 11 | – |
| 0.251 | CCCCc1nc(Cl)c(CNC(=O)C(CS)CC2CCCCC2)n1Cc1ccc(-c2ccccc2C(=O)O)cc1 (racemic) | – | – |
| 0.00794 | CCCCc1nc(CC(C)C)c(CNC(=O)[C@@H](CS)CC(C)C)n1Cc1ccc(-c2ccccc2C(=O)O)cc1 | – | – |
| 0.398 | CCCCc1nc(Cl)c(CNC(=O)C(CS)Cc2cccc3ccccc23)n1Cc1ccc(-c2ccccc2C(=O)O)cc1 (racemic) | – | – |
| 0.0631 | CCCCc1nc(Cl)c(CNC(=O)[C@@H](S)CC(C)C)n1Cc1ccc(-c2ccccc2C(=O)O)cc1 | – | – |

| Ki [1] [µM] | Structure (SMILES) | inhibition in vivo at 3 mg/kg (Rattus norvegicus [2]) [%] | other results |
| --- | --- | --- | --- |
| 0.00501 | CCCCc1nc(CC)c(CNC(=O)[C@@H](CS)CC(C)C)n1Cc1ccc(-c2ccccc2C(=O)O)cc1 | 68 | – |
| 0.126 | CCCCc1nc(Cl)c(CNC(=O)C(CS)C(C)C)n1Cc1ccc(-c2ccccc2C(=O)O)cc1 (racemic) | – | – |
| 0.158 | CCCCc1nc(Cl)c(CNC(=O)C(CS)Cc2ccc3ccccc3c2)n1Cc1ccc(-c2ccccc2C(=O)O)cc1 (racemic) | – | – |
| 0.126 | CCCCc1nc(Cl)c(CNC(=O)[C@H](S)CC(C)C)n1Cc1ccc(-c2ccccc2C(=O)O)cc1 | – | – |
| 0.00501 | CCOc1nc(CC)c(CNC(=O)[C@@H](S)CC(C)C)n1Cc1cc(F)c(-c2ccccc2C(=O)O)cc1F | – | – |
| 0.126 | CCCCc1nc(Cl)c(CNC(=O)C(CS)CCCC)n1Cc1ccc(-c2ccccc2C(=O)O)cc1 (racemic) | – | – |
| – | CCCCc1nc(Cl)c(CO)n1Cc1ccc(-c2ccccc2-c2nn[nH]n2)cc1 [LOSARTAN] | – | IC50 (Neprilysin): > 10 µM |
| 0.0794 | CCCCc1nc(Cl)c(CNC(=O)C(CS)Cc2ccccc2)n1Cc1ccc(-c2ccccc2C(=O)O)cc1 (racemic) | – | – |
| 0.0158 | CCCCc1nc(Cl)c(CNC(=O)C(CS)Cc2ccccc2)n1Cc1ccc(-c2ccccc2-c2nnn[nH]2)cc1 (racemic) | – | – |
| 0.0316 | CCCCc1nc(C2CC2)c(CNC(=O)[C@@H](S)CC(C)C)n1Cc1ccc(-c2ccccc2C(=O)O)cc1 | 5 | – |
| 0.00126 | CCOc1nc(CC)c(CNC(=O)[C@@H](S)CC(C)C)n1Cc1ccc(-c2ccccc2C(=O)O)cc1F | 76 | Activity (Rattus norvegicus [3]): Dose-dependent effect; ED10 (Rattus norvegicus [3]): 13 mg/kg; IC50 [4]: > 10 µM; Ratio Ki (Homo sapiens [5]): 2000; % IP accumulation [6]: < 5%; Ratio IC50 (Homo sapiens [7]): 120; IC50 [8]: 0.0794 µM; Activity (Rattus norvegicus [9]): Dose-dependent effect; ED10 (Rattus norvegicus [9]): 44 mg/kg; fold change (FC) (Rattus norvegicus [10]): 3.5; IC50 [11]: > 10 µM; Ki [12]: 2.51 µM |
| 0.0398 | CCCCc1nc(CC)c(CNC(=O)[C@@H](S)CC(C)C)n1Cc1ccc(-c2ccccc2C(=O)O)cc1 | 18 | – |
| 0.01 | CCCCc1nc(Cl)c(CNC(=O)C(CS)CC(C)C)n1Cc1ccc(-c2ccccc2-c2nnn[nH]2)cc1 (racemic) | – | – |
| 0.0398 | CCCCc1nc(Cl)c(CNC(=O)C(CS)CC(C)C)n1Cc1ccc(-c2ccccc2C(=O)O)cc1 (racemic) | – | – |
| 0.0501 | CCCCc1nc(Cl)c(CNC(=O)C(CS)CC2CCCC2)n1Cc1ccc(-c2ccccc2C(=O)O)cc1 (racemic) | – | – |
| 0.0794 | CCCCc1nc(Cl)c(CNC(=O)C(CS)C(C)c2ccccc2)n1Cc1ccc(-c2ccccc2C(=O)O)cc1 (racemic) | – | – |
| 0.00501 | CCOc1nc(CC)c(CNC(=O)[C@@H](S)CC(C)C)n1Cc1ccc(-c2ccccc2C(=O)O)c(F)c1 | 57 | – |
| 0.00126 | CCOc1nc(CC)c(CNC(=O)[C@@H](CS)CC(C)C)n1Cc1ccc(-c2ccccc2C(=O)O)c(F)c1 | – | – |
| 0.2 | CCCCc1nc(C)c(CNC(=O)[C@@H](S)CC(C)C)n1Cc1ccc(-c2ccccc2C(=O)O)cc1 | – | – |
| – | CCCCc1nc(Cl)c(CO)n1Cc1ccc(-c2ccccc2-c2nnn[nH]2)cc1 [LOSARTAN] | 67 | % IP accumulation [6]: 87% |

| Structure (SMILES) | Ki [1] [µM] | inhibition in vivo at 3 mg/kg (Rattus norvegicus [2]) [%] | other results |
| --- | --- | --- | --- |
| O=C(O)CNC(=O)C(CS)Cc1ccccc1 (configuration not stated) [THIORPHAN] | > 10 | – | – |
